Laboratory results: ChEMBL document CHEMBL1137684, “Examination of growth inhibitory properties of synthetic chalcones for which antibacterial activity was predicted” (2009)
Values after ≈ are worked out from the molar mass of the structure shown. Active and inactive are the calls of the source. How the calls were made is not given here.

Legend:
[1] = system: Escherichia coli; assay: Antibacterial activity against Escherichia coli WF+; assay type: functional, organism-based
[2] = system: Staphylococcus aureus; assay: Antibacterial activity against Staphylococcus aureus Rosenbach 209 after 48 hrs by agar well diffusion method; assay type: functional
Summary of the method: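 Agar-well diffusion on meat-peptone agar. Read-out was the diameter of the inhibition zone, with ≥15 mm taken as active. Pure solvent served as the control.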

[3] = system: Staphylococcus aureus; assay: Antibacterial activity against Staphylococcus aureus Rosenbach 209 after 24 hrs by serial dilution method; assay type: functional; conditions: Rosenbach 209, 24 h
Summary of the method: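 Serial dilution of each chalcone in meat-peptone broth in tubes. Each tube was inoculated with bacterial suspension at 10⁵ cells/ml and incubated at 37 °C for 24 h. MIC was the lowest dilution with no visible growth compared with inoculated drug-free broth.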

SMILES	MIC [3] [µg/mL]	Activity [1]	diameter of the inhibition zone (DIZ) [2] [mm]
COc1cc(C(=O)/C=C/c2ccccc2)cc(OC)c1OC	250 (≈ 838 µM)	inactive	0
COc1ccc(/C=C/C(=O)c2cc(OC)c(OC)c(OC)c2)cc1	500 (≈ 1520 µM)	inactive	0
COc1cc(C(=O)/C=C/c2ccc(NC(C)=O)cc2)cc(OC)c1OC	500 (≈ 1410 µM)	inactive	0
COc1cc(C(=O)/C=C/c2ccccc2O)cc(OC)c1OC	500 (≈ 1590 µM)	inactive	0
COc1cc(C(=O)/C=C/c2ccc(C#N)cc2)cc(OC)c1OC	62.5 (≈ 193 µM)	inactive	0
O=C(/C=C/c1cccc(O)c1)c1ccccc1 [3-HYDROXY CHALCONE]	250 (≈ 1110 µM)	inactive	20
O=C(/C=C/c1ccc(O)c(O)c1)c1ccccc1	125 (≈ 520 µM)	inactive	21
CC(=O)Nc1ccc(/C=C/C(=O)c2ccccc2)cc1	500 (≈ 1880 µM)	inactive	0
O=C(/C=C/C=C/c1ccccc1)c1ccccc1	500 (≈ 2130 µM)	inactive	0
COc1cc(C(=O)/C=C/C=C/c2ccccc2)cc(OC)c1OC	500 (≈ 1540 µM)	inactive	19
COc1ccc(/C=C/C(=O)c2ccccc2)cc1O	250 (≈ 983 µM)	inactive	0
COc1cc(/C=C/C(=O)/C=C/c2cc(OC)c(OC)c(OC)c2)cc(OC)c1OC	250 (≈ 603 µM)	inactive	0
COc1cc(C(=O)/C=C/c2cccc(O)c2)cc(OC)c1OC	500 (≈ 1590 µM)	inactive	0
COc1cc(C(=O)/C=C/c2ccc(C)cc2)cc(OC)c1OC	500 (≈ 1600 µM)	inactive	0
COc1cc(/C=C/C(=O)c2cc(OC)c(OC)c(OC)c2)ccc1O	500 (≈ 1450 µM)	inactive	0
COc1cc(C(=O)/C=C/c2ccc(O)cc2)cc(OC)c1OC	500 (≈ 1590 µM)	inactive	0
O=C(/C=C/c1ccccc1O)c1ccccc1	62.5 (≈ 279 µM)	inactive	22
O=C(/C=C/c1ccc([N+](=O)[O-])cc1)c1ccccc1	250 (≈ 987 µM)	inactive	17
O=C(/C=C/C=C/c1ccccc1)/C=C/C=C/c1ccccc1	500 (≈ 1750 µM)	inactive	0
COc1cc(/C=C/C(=O)c2ccccc2)ccc1O	500 (≈ 1970 µM)	inactive	0
COc1ccc(/C=C/C(=O)c2cc(OC)c(OC)c(OC)c2)cc1O	500 (≈ 1450 µM)	inactive	0
O=C(/C=C/c1ccccc1)c1ccccc1 [CHALCONE]	125 (≈ 600 µM)	inactive	29
COc1cccc(/C=C/C(=O)c2ccccc2)c1O	125 (≈ 492 µM)	inactive	19
COc1cc(C(=O)/C=C/c2ccc([N+](=O)[O-])cc2)cc(OC)c1OC	62.5 (≈ 182 µM)	inactive	0
COc1cc(/C=C/C(=O)c2ccc(Cl)cc2)cc(OC)c1O	500 (≈ 1570 µM)	inactive	19
CN(C)c1ccc(/C=C/C(=O)c2ccccc2)cc1	500 (≈ 1990 µM)	inactive	0
COc1cc(C(=O)/C=C/c2ccc(N(C)C)cc2)cc(OC)c1OC	500 (≈ 1460 µM)	inactive	0
O=C(/C=C/c1cc([N+](=O)[O-])ccc1O)c1ccc(Cl)cc1	500 (≈ 1650 µM)	inactive	0

Now from value to compound, other results behind:

MIC [3] [µg/mL]	SMILES	Activity [1]	diameter of the inhibition zone (DIZ) [2] [mm]
500 (≈ 2250 µM)	Cc1ccc(/C=C/C(=O)c2ccccc2)cc1	inactive	0
125 (≈ 483 µM)	O=C(/C=C/c1ccccc1O)c1ccc(Cl)cc1	inactive	20
62.5 (≈ 216 µM)	COc1ccc(/C=C/C(=O)c2ccc(Cl)cc2)cc1O	inactive	0
500 (≈ 1830 µM)	COc1ccc(/C=C/C(=O)c2ccc(Cl)cc2)cc1	inactive	0
500 (≈ 2060 µM)	O=C(/C=C/c1ccc(Cl)cc1)c1ccccc1 [4-CHLORO CHALCONE]	inactive	0
125 (≈ 557 µM)	O=C(/C=C/c1ccc(O)cc1)c1ccccc1 [4-HYDROXYCHALCONE]	inactive	19
125 (≈ 483 µM)	O=C(/C=C/c1cccc(O)c1)c1ccc(Cl)cc1	inactive	25
500 (≈ 1670 µM)	CC(=O)Nc1ccc(/C=C/C(=O)c2ccc(Cl)cc2)cc1	inactive	0
62.5 (≈ 188 µM)	COc1cc(C(=O)/C=C/c2ccc(Cl)cc2)cc(OC)c1OC	inactive	0
500 (≈ 2100 µM)	COc1ccc(/C=C/C(=O)c2ccccc2)cc1 [4-METHOXY CHALCONE]	inactive	0
125 (≈ 483 µM)	O=C(/C=C/c1ccc(O)cc1)c1ccc(Cl)cc1	inactive	31
500 (≈ 2140 µM)	N#Cc1ccc(/C=C/C(=O)c2ccccc2)cc1	inactive	16
250 (≈ 866 µM)	COc1cc(/C=C/C(=O)c2ccc(Cl)cc2)ccc1O	inactive	21
500 (≈ 1800 µM)	O=C(/C=C/c1ccc(Cl)cc1)c1ccc(Cl)cc1 [4',4-DICHLOROCHALCONE]	inactive	0
500 (≈ 1860 µM)	O=C(/C=C/C=C/c1ccccc1)c1ccc(Cl)cc1	inactive	0
500 (≈ 1750 µM)	CN(C)c1ccc(/C=C/C(=O)c2ccc(Cl)cc2)cc1	inactive	0
125 (≈ 455 µM)	O=C(/C=C/c1ccc(O)c(O)c1)c1ccc(Cl)cc1	inactive	19
250 (≈ 869 µM)	O=C(/C=C/c1ccc([N+](=O)[O-])cc1)c1ccc(Cl)cc1	inactive	17
250 (≈ 934 µM)	N#Cc1ccc(/C=C/C(=O)c2ccc(Cl)cc2)cc1	inactive	21
500 (≈ 1950 µM)	Cc1ccc(/C=C/C(=O)c2ccc(Cl)cc2)cc1	inactive	0
250 (≈ 866 µM)	COc1cccc(/C=C/C(=O)c2ccc(Cl)cc2)c1O	inactive	0
250 (≈ 825 µM)	O=C(/C=C/c1ccc(Cl)cc1)/C=C/c1ccc(Cl)cc1	inactive	0
500 (≈ 2060 µM)	O=C(/C=C/c1ccccc1)c1ccc(Cl)cc1	inactive	0
